# In ChEMBL document CHEMBL4513216, “Probing the Open Global Health Chemical Diversity Library for Multistage-Active Starting Points for Next-Generation Antimalarials” (ACS Infect Dis, 2020):
# Test: Toxicity liver stage against HepG2, at 10uM
# Assay type: cell-based
# Parameters: test concentration 10 uM, cell line HepG2-A16-CD81EGFP
# Conditions: human, HepG2-A16-CD81EGFP cells; read-out: INHIBITION
# Summary of the method: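 Uninfected HepG2-A16-CD81EGFP cells, 3 × 10^3 per well, 1536-well, plated on prespotted compound at 10 μM final, parasite-free screening media added to match infected plates; puromycin 10 μM positive, DMSO 0.5% negative; run in parallel with 48 h PbLuc assay at 37 °C, 5% CO2; viability by CellTiter-Glo luminescence, normalized to controls.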
row,SMILES,cytotoxicity at 10 µM
1,Cc1cc(C2CCCN2C(=O)c2cc3c(s2)CCC3)no1 (centres undefined),-11%
2,CCN1C(=O)COC[C@@H]1[C@H](O)c1ccc(NC(=O)COC)cc1,1.73%
3,CCCc1nccn1-c1cccc(CN2CCCC2)c1,-4.87%
4,Cc1nc(C2CCCN2CC(=O)Nc2cc(C(C)(C)C)nn2C)no1 (centres undefined),-10.9%
5,C[S+]([O-])CCNC(=O)N1CCSC2(CCCCC2)C1 (centres undefined),-0.363%
6,CN1CCCC(c2nc3c([nH]2)CC(C)(C)CNC3=O)C1 (centres undefined),9.01%
7,CC(C)(C)c1coc([C@@H]2COCCN2Cc2c[nH]c3ccccc23)n1,-1.23%
8,Cc1nc(COCc2cnc3n2CCN(C2CCC2)C3C)cs1 (centres undefined),-3.82%
9,Cc1cccc(N2CCN(C(=O)CNCCn3cc(C)cn3)CC2)c1,-2.83%
10,CC(C)NC(=O)N1CCC(c2nccn2C(C)C)CC1,-6.77%
11,Cc1cc(CN2CCN(CC(O)c3ccc4c(c3)OCO4)CC2)no1 (centres undefined),-7.82%
12,Cc1cnc(C(=O)N2CCN(C(=O)CC(C)C)[C@@H]3CS(=O)(=O)C[C@@H]32)cn1,-3.06%
13,CCOc1ncnc2c1CCN(S(=O)(=O)c1ccccc1)CC2,-110%
14,COc1ccccc1Oc1cncc(C2CCCN(CC(N)=O)C2)n1 (centres undefined),-15.5%
15,Clc1ccc2cccnc2c1CN1CCCCC1Cn1cncn1 (centres undefined),7.63%
16,CCCC(=O)N1CCC2(CC1)CN(Cc1cccc(C)n1)C(=O)CO2,-5.05%
17,O=C(c1cnccn1)N1CCc2ncc(CN3CCOCC3)n2CC1,-77%
18,CC1CCN(S(=O)(=O)c2cccn(CC(=O)NC(C)(C)C)c2=O)CC1,0.00219%
19,CC(C)N1CCN(C(=O)Nc2cnn(CC(N)=O)c2)CC1,-12.2%
20,CC(=O)N1CCCC1C(=O)NCCOc1ccc(C(C)C)cc1 (centres undefined),-5.26%
21,Cn1ccnc1CC1CCCN(C(=O)NCCOc2cccnc2)C1 (centres undefined),-5.19%
22,CCn1cnnc1CNC(=O)N1CCN(c2cccc(OC)c2)CC1,-8.62%

row,SMILES,cytotoxicity at 10 µM
1,CN(CC(N)=O)CC(=O)N(C1=CCCCC1)C1CC1,-3.85%
2,Cc1cc(CSc2ccccn2)on1,8.4%
3,Cc1nc(CN2CCC3(CCN(Cc4nccn4C)CC3)C2=O)cs1,-1.43%
4,O=C(O)CCNC(=O)C1(c2cccc(Br)c2)CCOCC1,6.92%
5,c1cnn(Cc2nnc3n2CCCN(CC2CCOCC2)C3)c1,2.6%
6,CC(C)CC(=O)N1CCC2(CC1)COCCN2Cc1ccc(F)cc1,-77.1%
7,CCCc1ccc(OC23CCCN(CC2)C3)c(OC)c1 (centres undefined),-17.3%
8,O=C(CN1CC(c2nc(Cc3ccccc3)no2)C1)NCC1CCCO1 (centres undefined),-6.06%
9,O=C(NCC1CCOCC1)[C@@H]1C[C@@H]2[C@@H](CCN2Cc2nccs2)O1,0.11%
10,Cc1nccn1-c1cc(CNC(=O)CC2CCCO2)ccn1 (centres undefined),0.491%
11,Cc1nocc1C(=O)N1CCOC2(COCCN(CC3CC3)C2)C1 (centres undefined),3.42%
12,CCCN1CCC2(Cc3ccccc3NC2=O)C1 (centres undefined),14.5%
13,O=C(c1cnccn1)N1CCC(Oc2ncccc2Cl)CC1,0.566%
14,Cc1cnn(CC2CCCN2CC(=O)N(C)Cc2ccco2)c1 (centres undefined),10.8%
15,Fc1cccc2ncnc(NCCCc3ccncc3)c12,7.02%
16,Cc1cc(C[S+]([O-])Cc2ccccc2F)no1 (centres undefined),-3.71%
17,Nc1nc2c(c(NC(=O)Nc3cccc(Cl)c3)n1)CCCC2,-2.8%
18,Cc1ncsc1CN1C[C@@H](OCc2ccccn2)[C@H]2OCCC[C@H]21,-141%
19,Cc1cnc(CN(C)Cc2cc3c(cc2OC(F)F)OCO3)o1,-8.78%
20,CC(Nc1cnn(C)c(=O)c1Cl)c1ccc(F)c(F)c1 (centres undefined),31.3%
21,Cc1ccc(C(=O)N2CCC(c3nccn3Cc3ccncc3)CC2)s1,1.2%
22,CCc1nc(C)c(CN2CCOC(Cc3ccccc3Cl)C2)[nH]1 (centres undefined),-0.527%

row,SMILES,cytotoxicity at 10 µM
1,COCC(=O)N1CCCC(C(=O)N(C)CCCc2cnn(C)c2)C1 (centres undefined),-137%
2,O=C(CSC1=NS(=O)(=O)c2cc(F)ccc2N1)Nc1ccc(Cl)cc1,8.93%
3,O=C(Nc1nc(-c2ccccc2)ns1)N1CCC(F)CC1,-137%
4,Cc1ccc(C(=O)N2C[C@@H]3CCN(c4cccnc4)C[C@@H]3C2)cn1,-75.9%
5,CN(C)C(C(=O)NCC1(O)CCCCC1)c1c(F)cccc1F (centres undefined),-5.52%
6,CCN(CC)c1ncccc1CNC(=O)c1cc2nc(C)cc(C)n2n1,6.43%
7,Clc1cccc(N[C@H]2CCCN[C@H]2Cc2ccccc2)c1,89.4%
8,CCn1nc(C)c(CNC(=O)NCC(C)(O)c2ccc(C)o2)c1C (centres undefined),10.5%
9,Cc1ccsc1-c1nc(CN(C)Cc2cc[nH]n2)c(C)o1,10.3%
10,N#Cc1cc(NS(=O)(=O)c2ccc(C(=O)O)cc2F)ccc1F,-10.9%
11,CCN1CCN(Cc2nc(Cc3ccccc3)n[nH]2)CC1,-9.34%
12,Cc1cc(C)n(Cc2cccc(C(=O)NCCSCC(C)(C)O)c2)n1,-6.93%
13,COc1ccc(C2=CCN(C(=O)CN(C)S(C)(=O)=O)CC2)cc1,-3.99%
14,CCN1C[C@H]2[C@@H](C1)N(S(=O)(=O)c1ccccc1F)CC[C@H]2OC,-74.1%
15,Nc1ncccc1C(=O)NCc1cccc(Cl)c1,20.5%
16,NC(=O)NC(=O)CN1CCN(CC2CC2)c2ccccc21,11.7%
17,O=C1CN(Cc2occc2C(=O)NCCc2ccc(F)cc2)CCN1,-10.2%
18,CCN(Cc1ccncc1)CC1(O)CCN(C(=O)c2cnn(C)c2)C1 (centres undefined),-26.9%
19,Cc1ccc(C)c(OCc2cc(C(=O)N(C)Cc3nonc3C)no2)c1,-5.83%
20,CC(=O)Nc1nc(C2CCN(C(=O)Cc3ccccc3)CC2)cs1,-11.8%
21,CC(C)OCCS(=O)(=O)c1nccn1-c1cccc(F)c1,-3.3%
22,Fc1ccc2c(c1)C1(CCNCC1)CC2OCC1CC1 (centres undefined),4.92%

row,SMILES,cytotoxicity at 10 µM
1,CCn1c(N)nc2cc(C(=O)N3CCCOCC3)cnc21,-8.24%
2,CC(C)(C)c1noc(CCCC(=O)N2CCCC(c3ccn[nH]3)C2)n1 (centres undefined),-14.2%
3,COCCN1C[C@H]2CN(C(=O)c3ccc4c(c3)OCO4)CCN2C1=O,13.7%
4,CC(Cn1cccn1)NC(=O)Cc1cccs1 (centres undefined),4.93%
5,CCN(CC)CCC(=O)NCc1cc2n(n1)CCN(C(=O)N(C)C)C2,-6.72%
6,COc1ccc(F)cc1CN1CCC(O)(CN2CCCCC2)C1 (centres undefined),-12%
7,CCC1=N[C@@]2(CC[C@@H]3CN(C(=O)NCc4ccccc4)C[C@@H]32)C(=O)N1C,1.05%
8,Cc1cc(CN2CC[C@H]3C[C@H](c4nccs4)O[C@@H]3C2)no1,3.22%
9,COc1ccccc1CC(=O)NS(=O)(=O)c1cncc(Br)c1,-12.7%
10,NC(=O)CN1C(=O)CO[C@H]2CN(Cc3ccc(Cl)cc3)C[C@H]21,13%
11,Cc1ccc(OCC(=O)NCc2sccc2C)nc1,-0.509%
12,O=C(Nc1cnn(CC(=O)N2CCCCO2)c1)c1ccccn1,-0.0294%
13,COc1ccccc1C(C)(C)NC(=O)c1cc(NC(C)=O)ccc1F,-137%
14,CC(=O)N(C)CC(=O)NCC1(c2cccc(C)c2)CCCC1,-2.37%
15,COC1CCN(S(=O)(=O)N2CCCC2c2ccco2)CC1 (centres undefined),11%
16,CCNC(=O)[C@@H]1C[C@H](N)CN1C(=O)C1(c2ccc(OC)cc2)CCCC1,5.67%
17,COCCc1noc(Cn2ccc3ncccc3c2=O)n1,-2.59%
18,O=C(O)[C@@H]1CN(C(=O)c2ccc3nccnc3c2)C[C@H]1c1ccncc1,-11.3%
19,O=C(c1ccc(=O)[nH]c1)N1CCC(Oc2cccc(C(F)(F)F)c2)CC1,2.26%
20,O=C(c1ccc[nH]1)N1CCCC2(CCCN2Cc2cccnc2)C1 (centres undefined),3.83%
21,Cc1nn(C)c(C)c1CNC(=O)CCn1ncc2c(Cl)cccc21,8.38%
22,CCn1c2c(ccc1=O)CC(NCc1cnn(C)c1)CC2 (centres undefined),-102%

row,SMILES,cytotoxicity at 10 µM
1,COc1cc(C)cc(C(C(=O)O)N(C)CCN2CCCC2)c1OC (centres undefined),0.712%
2,CN(Cc1ccccc1O)C(=O)Nc1cc(F)cc(N2CCCC2)c1,7.93%
3,Cc1ccc(CNC(c2ccccc2)c2nccn2C)cc1 (centres undefined),-6.3%
4,CC(=O)N1CCC(C(=O)c2cnn(-c3ccccc3)c2N)C1 (centres undefined),5.54%
5,CC(C)Cc1nc(CN2CCC(N3CCN(C)C3=O)CC2)no1,14%
6,Cn1nc(C2CNCCO2)cc1CCOc1ccc(C(F)(F)F)cc1 (centres undefined),-7.54%
7,CC(CN1CCOCC1)NC1CCN(Cc2cccc(O)c2)CC1 (centres undefined),-0.683%
8,Cn1cc(C(=O)N[C@@H]2CN(Cc3ccc(F)cc3)[C@@H]3CCCO[C@@H]32)cn1,-1.31%
9,COCc1nn(C(C)C)c2c1CCN(Cc1ccc(C)o1)C2,2.32%
10,CC1N(CC2CC2)C(=O)COC12CCN(Cc1nccs1)CC2 (centres undefined),-8.19%
11,CC(=O)c1sc(C(NC(=O)c2ccccc2)C2CC2)nc1C (centres undefined),-15.5%
12,O=C(Nc1ccccn1)C1=NN(c2ccccc2)C(=O)CN1,-1.53%
13,Cc1cc(C(F)(F)F)nc(CNC(=O)C2CCCCCN2C)n1 (centres undefined),-46%
14,COC(=O)c1cccc(S(=O)(=O)NC(=O)CC2CCCC2)c1,-9.68%
15,CN1CC(C(=O)NCCOc2ccc3c(c2)OCO3)CC1=O (centres undefined),-4.35%
16,COc1ccc(CNC(C)c2ccc3[nH]c(=O)[nH]c3c2)cc1 (centres undefined),-5.04%
17,CC(C)n1cc(-c2nc3cc(S(=O)(=O)N4CCCC4)ccc3n2C)cn1,1.12%
18,CCC(=O)N1CCC(c2nc3c(c(NC)n2)CN(C)CC3)C1 (centres undefined),-3.74%
19,O=C(CNC(=O)C1CCCC1)NCc1cnn(-c2ccc(F)cc2F)c1,8.21%
20,COCCC1CN(c2nc(-c3ccccc3)nc3c2CCNC3)CCO1 (centres undefined),-2.98%
21,O=C1CC(N(C(=O)c2ccc(-n3cccc3)cc2)C2CC2)C(=O)N1 (centres undefined),-1.67%
